Test results published in ChEMBL document CHEMBL3525945, “Metabolic switching of BILR 355 in the presence of ritonavir. II. Uncovering novel contributions by gut bacteria and aldehyde oxidase” (Drug Metab Dispos, 2012).

Tests used:
Cytochrome P450 3A4 [1] = molecular target: T1, Cytochrome P450 3A4 (Homo sapiens, UniProt P08684); test: Activity at recombinant CYP3A4 (unknown origin) expressed in baculovirus-infected insect cells treated with 10 uM BILR402 assessed as enzyme-mediated compound formation at 10 uM after 4 mins by LC-MS/MS analysis in presence of NADPH
[2] = Drug excretion in mouse feces assessed as unchanged drug level; type: ADME, tissue-based; conditions: read-out: Drug excretion
[3] = Drug excretion in dog feces assessed as metabolite level; type: ADME, tissue-based, Canis lupus familiaris
Liver microsome [4] = test: Drug metabolism in human liver microsomes assessed as BILR402 metabolite formation at 5 uM by LC-MS/MS analysis; type: ADME
Procedure, shortened: (§1)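 Pooled human liver microsomes, cytosol or S9 (1 mg/mL) were incubated with BILR 355 (5 μM final) in 0.05 M potassium phosphate pH 7.4 at 37 °C for 60 min. Microsomes and S9 received 2.5 mM NADPH.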

Liver cytosol [5] = test: Drug metabolism in human liver cytosol assessed as BILR402 metabolite formation at 5 uM by LC-MS/MS analysis; type: ADME, tissue-based
Procedure, shortened: as §1

[6] = Drug excretion in dog feces assessed as unchanged drug level; type: ADME, tissue-based, Canis lupus familiaris; conditions: read-out: Drug excretion
Liver microsome [7] = test: Drug metabolism in human liver microsomes assessed as BILR516 disproportionate human metabolite formation at 5 uM after 60 mins by LC-MS/MS analysis; type: ADME; conditions: 1 h
Procedure, shortened: as §1

Liver microsome [8] = test: Drug level in human liver microsomes treated with BILR402 at 1 uM by LC-MS/MS analysis in presence of CYP2C19 inhibitor ticlopidine; type: ADME
Procedure, shortened: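 BILR 402 (1 μM) was incubated with human liver microsomes (0.05 mg/mL) for 30 min with NADPH, with or without ticlopidine 20 μM final as CYP2C19 inhibitor. BILR 402 depletion and BILR 355 formation were measured by LC-MS/MS.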

Liver cytosol [9] = test: Drug metabolism in human liver cytosol assessed as BILR516 disproportionate human metabolite formation at 5 uM after 60 mins by LC-MS/MS analysis; type: ADME, tissue-based; conditions: 1 h
Procedure, shortened: as §1

[10] = Drug metabolism in human liver S9 fraction assessed as BILR402 metabolite formation at 5 uM by LC-MS/MS analysis; type: ADME, subcellular; conditions: s9, 5 µM
Procedure, shortened: as §1

Cytochrome P450 3A4 [11] = molecular target: T1, Cytochrome P450 3A4; test: Activity at recombinant CYP3A4 (unknown origin) expressed in baculovirus-infected insect cells treated with 1 uM BILR402 assessed as enzyme-mediated compound formation after 4 mins by LC-MS/MS analysis in presence of NADPH; type: ADME
Procedure, shortened: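 rCYP3A4 (5 pmol/mL) incubated with BILR 402 at 1 or 10 μM in 0.1 M potassium phosphate/5 mM MgCl2, pH 7.4, with NADPH at 37 °C. Remaining BILR 402 and BILR 355 formed were read at 4 min by LC-MS/MS against a labelled internal standard.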

[12] = Drug excretion in mouse feces assessed as metabolite level; type: ADME, tissue-based
[13] = Drug metabolism in human liver S9 fraction assessed as BILR516 disproportionate human metabolite formation at 5 uM after 60 mins by LC-MS/MS analysis; type: ADME, subcellular; conditions: s9, 1 h
Procedure, shortened: as §1

[14] = Drug excretion in rat feces assessed as unchanged drug level; type: ADME, tissue-based; conditions: read-out: Drug excretion
[15] = Drug excretion in rat feces assessed as metabolite level; type: ADME, tissue-based
[16] = Drug level in human liver S9 fraction treated with BILR402 at 10 uM by LC-MS/MS analysis in presence of NADPH; type: ADME, subcellular; conditions: s9, 10 µM
Procedure, shortened: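 BILR 402 (10 μM final) was incubated with human liver S9 or cytosol (1 mg/mL protein) in 0.05 M potassium phosphate pH 7.4 at 37 °C. Runs were done with or without 2.5 mM NADPH. Samples at 10, 20, 30 and 60 min were quenched in nevirapine/acetonitrile, filtered and analysed by LC-MS/MS; duplicate.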

[17] = substrate: CCN1c2ncc(CCOc3ccnc4ccccc34)cc2C(=O)N(C)c2cccnc21; test: Drug metabolism in human liver cytosol assessed as aldehyde-oxidase-mediated BILR516 metabolite formation after 10 mins by Eadie-Hofstee plot analysis; type: ADME, tissue-based
Procedure, shortened: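 Human liver cytosol (0.1 mg/mL) was incubated with BILR 402 at 12 concentrations, 0.061–125 μM, for 10 min at 37 °C in 0.05 M potassium phosphate pH 7.4 without NADPH, within the linear range for protein and time. […] Apparent Km and Vmax were derived from the kinetic data.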

T1 sequence (P08684 whole entry): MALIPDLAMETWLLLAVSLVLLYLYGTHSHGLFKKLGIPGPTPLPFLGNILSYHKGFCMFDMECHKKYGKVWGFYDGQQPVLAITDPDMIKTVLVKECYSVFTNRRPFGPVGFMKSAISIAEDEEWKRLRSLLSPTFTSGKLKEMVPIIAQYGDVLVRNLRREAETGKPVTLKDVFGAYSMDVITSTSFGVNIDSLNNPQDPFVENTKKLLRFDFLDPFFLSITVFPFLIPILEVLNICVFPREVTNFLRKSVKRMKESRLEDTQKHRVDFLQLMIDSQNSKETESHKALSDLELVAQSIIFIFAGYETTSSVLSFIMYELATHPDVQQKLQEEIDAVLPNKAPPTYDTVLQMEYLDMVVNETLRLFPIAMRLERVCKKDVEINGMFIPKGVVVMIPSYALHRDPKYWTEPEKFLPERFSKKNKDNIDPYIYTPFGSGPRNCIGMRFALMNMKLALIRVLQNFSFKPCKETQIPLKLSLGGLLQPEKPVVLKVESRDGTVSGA

Molecule: CCN1c2ncc(CCOc3cc[n+]([O-])c4ccccc34)cc2C(=O)N(C)c2cccnc21 [BILR 355]
- Drug metabolism (Cytochrome P450 3A4 [1]): 0.9 µM
- dose excreted [2]: 0%
- Drug excretion [3]: 72.5%
- Drug metabolism (Liver microsome [4]): metabolite_not_detected
- Drug metabolism (Liver cytosol [5]): metabolite_not_detected
- dose excreted [6]: 0%
- Drug metabolism (Liver microsome [7]): metabolite_not_detected
- Drug metabolism (Liver microsome [8]): metabolite_detected
- Drug metabolism (Liver cytosol [9]): metabolite_not_detected
- Drug metabolism [10]: metabolite_not_detected
- Drug metabolism (Cytochrome P450 3A4 [11]): 0.15 µM
- Drug excretion [12]: 72.5%
- Drug metabolism [13]: metabolite_not_detected
- dose excreted [14]: 0%
- Drug excretion [15]: 72.5%

Molecule: CCN1c2ncc(CCOc3cc(=O)[nH]c4ccccc34)cc2C(=O)N(C)c2cccnc21
- Drug metabolism [16]: metabolite_detected

B1: Aldehyde oxidase (Homo sapiens) (protein)
chain: MDRASELLFYVNGRKVIEKNVDPETMLLPYLRKKLRLTGTKYGCGGGGCGACTVMISRYNPITKRIRHHPANACLIPICSLYGAAVTTVEGIGSTHTRIHPVQERIAKCHGTQCGFCTPGMVMSIYTLLRNHPEPTLDQLTDALGGNLCRCTGYRPIIDACKTFCKTSGCCQSKENGVCCLDQGINGLPEFEEGSKTSPKLFAEEEFLPLDPTQELIFPPELMIMAEKQSQRTRVFGSERMMWFSPVTLKELLEFKFKYPQAPVIMGNTSVGPEVKFKGVFHPVIISPDRIEELSVVNHAYNGLTLGAGLSLAQVKDILADVVQKLPEEKTQMYHALLKHLGTLAGSQIRNMASLGGHIISRHPDSDLNPILAVGNCTLNLLSKEGKRQIPLNEQFLSKCPNADLKPQEILVSVNIPYSRKWEFVSAFRQAQRQENALAIVNSGMRVFFGEGDGIIRELCISYGGVGPATICAKNSCQKLIGRHWNEQMLDIACRLILNEVSLLGSAPGGKVEFKRTLIISFLFKFYLEVSQILKKMDPVHYPSLADKYESALEDLHSKHHCSTLKYQNIGPKQHPEDPIGHPIMHLSGVKHATGEAIYCDDMPLVDQELFLTFVTSSRAHAKIVSIDLSEALSMPGVVDIMTAEHLSDVNSFCFFTEAEKFLATDKVFCVGQLVCAVLADSEVQAKRAAKRVKIVYQDLEPLILTIEESIQHNSSFKPERKLEYGNVDEAFKVVDQILEGEIHMGGQEHFYMETQSMLVVPKGEDQEMDVYVSTQFPKYIQDIVASTLKLPANKVMCHVRRVGGAFGGKVLKTGIIAAVTAFAANKHGRAVRCVLERGEDMLITGGRHPYLGKYKAGFMNDGRILALDMEHYSNAGASLDESLFVIEMGLLKMDNAYKFPNLRCRGWACRTNLPSNTAFRGFGFPQAALITESCITEVAAKCGLSPEKVRIINMYKEIDQTPYKQEINAKNLIQCWRECMAMSSYSLRKVAVEKFNAENYWKKKGLAMVPLKFPVGLGSRAAGQAAALVHIYLDGSVLVTHGGIEMGQGVHTKMIQVVSRELRMPMSNVHLRGTSTETVPNANISGGSVVADLNGLAVKDACQTLLKRLEPIISKNPKGTWKDWAQTAFDESINLSAVGYFRGYESDMNWEKGEGQPFEYFVYGAACSEVEIDCLTGDHKNIRTDIVMDVGCSINPAIDIGQIEGAFIQGMGLYTIEELNYSPQGILHTRGPDQYKIPAICDMPTELHIALLPPSQNSNTLYSSKGLGESGVFLGCSVFFAIHDAVSAARQERGLHGPLTLNSPLTPEKIRMACEDKFTKMIPRDEPGSYVPWNVPI
- Km [17]: 0.772 µM
- Vmax [17]: 0.000337 µmol/min
